Publication PMC3743796 (Open journal of clinical diagnostics, 2013)
No end group written: not given here.

Tests used:
[1] = tested on: endothelial and tumor cells; experiment: Cell migration/invasion assays, endothelial and tumor cells; type: cell-based, human; settings: SCNH2 10 pM, APL-13 10 nM, SM inhibitors 10 μM, n = 3
In short: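 Chemotaxis plates: agonist peptides and 10 μM small-molecule inhibitors or 100 μg/ml immune IgG in FBS-free medium in the lower wells; 8000-10,000 cells/well (e.g. HUVEC) in FBS-free medium on the upper membrane, uncoated for migration or rat-tail collagen I-coated for invasion. Incubated 5-24 h at 37 °C/5% CO2/100% humidity. Membranes methanol-fixed, stained with 0.5% crystal violet, upper cells removed, underside cells photographed and counted.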

[2] = tested on: PI3K/Akt in MCF-7 cells; experiment: Western blot, peptide-induced PI3K/Akt phosphorylation in MCF-7; type: cell-based, human
[3] = tested on: PI3K/Akt in HMEC-1 cells; experiment: Western blot, peptide-induced PI3K/Akt phosphorylation in HMEC-1; type: cell-based, human
[4] = tested on: p44/42 MAPK signaling pathway in MCF-7 cells
[5] = tested on: p44/42 MAPK in HMEC-1 cells
[6] = tested on: rat aortic rings; experiment: Rat aortic ring assay; type: cell-based; settings: 6 days, p < 0.05
[7] = tested on: CAM of 10-day-old shell-less embryos; experiment: Chorioallantoic membrane in chick embryo; type: in vivo; settings: 66 hours
[8] = tested on: P-PI3K/Akt in NMuMG cells; experiment: Western blot, phosphorylation of PI3K/Akt in NMuMG; type: cell-based, murine; settings: maximum of dose response
[9] = tested on: P-p44/42 MAPK in NMuMG cells; experiment: Western blot, phosphorylation of p44/42 MAPK in NMuMG; type: cell-based, murine; settings: maximum of dose response
[10] = tested on: HUVEC cells; experiment: Cell migration assay, HUVEC; type: cell-based, human; settings: for peptide response hierarchy in molar potency for mediating cell movement: HUVEC migration
In short: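 Transwell-type chemotaxis plate with uncoated membrane. Test peptides and VEGF-A, at a range of concentrations, in FBS-free medium in bottom wells; 8000–10,000 HUVEC/well in FBS-free medium on top. Incubated 5–24 h at 37°C/5% CO2/100% humidity. Membranes methanol-fixed 5 min and stained with 0.5% crystal violet; upper cells removed. Bottom adherent cells photographed and counted.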

[11] = tested on: SCNH2 receptor in enriched MB435 cells; experiment: FACS binding inhibition assay with bSCNH2/SA488, enriched MB435; set-up: species or system human; settings: enriched MB435, 50 μM peptide, 5 μM bSCNH2 + 10 μg/ml SA488, FACS
[12] = tested on: PI3K/Akt and p44/42 MAPK signaling pathways; experiment: CTX/PTX sensitivity assay; type: cell-based

Compound: c1cc(CN2CCCNCCNCCCNCC2)ccc1CN1CCCNCCNCCCNCC1 [AMD3100]
- suppression of SCNH2 and APL-13 induced cell migration and invasion [1]: effectively suppressed

Compound: O=c1cc(N2CCOCC2)oc2c(-c3ccccc3)cccc12 [LY294002]
- block of APL-13 induced phosphorylation of PI3K/Akt [2]: 75%
- block of SCNH2 induced phosphorylation of PI3K/Akt [2]: 93%
- inhibition of APL-13 induced phosphorylation of PI3K/Akt [3]: 98%
- inhibition of SCNH2 induced phosphorylation of PI3K/Akt [3]: 96%
- suppression of SCNH2 and APL-13 induced cell migration and invasion [1]: effectively suppressed

Compound: CC(C)(C)Cn1c(N)nc2ccc(-c3[nH]c(C(C)(C)C)nc3-c3ccc(F)cc3)nc21 [LY2228820]
- suppression of SCNH2 and APL-13 induced cell migration and invasion [1]: effectively suppressed

Compound: N#CC(=C(/N)Sc1ccccc1N)/C(C#N)=C(/N)Sc1ccccc1N [U0126]
- suppression of SCNH2 and APL-13 induced cell migration and invasion [1]: effectively suppressed
- suppression of APL-13 induced phosphorylation of p44/42 MAPK [4]: 97%
- suppression of SCNH2 induced phosphorylation of p44/42 MAPK [4]: 97%
- suppression of APL-13 induced phosphorylation of p44/42 MAPK [5]: 95%
- suppression of SCNH2 induced phosphorylation of p44/42 MAPK [5]: 98%

Compound: Apelin-13 [APL-13]
- concentration inducing maximal vessel sprouting [6]: 10 nM
- neovascularization at all of the tested concentrations ([7]; angiogenic index, p < 0.005): dramatically induced neovascularization
- concentration inducing the maximum neovascularization ([7]; p < 0.005, no statistical difference to VEGF-A at 1 nM): 100 nM
- maximum P-PI3K/Akt compared to the control [8]: 8 folds
- maximum P-p44/42 MAPK compared to the control [9]: 5 folds
- peptide response hierarchy in molar potency for mediating cell movement [10]: SCNH2 > VEGF-A > APL-13
- maximal stimulating concentration ([10]; cell migration, dose-response on HUVEC): 10 nM
- block of the binding of bSCNH2 [11]: ineffective
- effect of CTX on peptide signaling (kinase activation) ([12]; CTX treatment, Western blot): indifferent
- effect of PTX on peptide signaling (kinase activation) ([12]; PTX pretreatment overnight, 100 pM peptide 10 min): sensitive

Compound: adrenomedullin [AM]
- block of the binding of bSCNH2 [11]: ineffective

Compound: arginine vasopressin [AVP]
- block of the binding of bSCNH2 [11]: ineffective

Compound: gastrin-releasing peptide (VPLPAGGGTVLTKMYPRGNHWAVGHLM-NH2; UniProt P07492 24-50, looked up) [GRP]
- block of the binding of bSCNH2 [11]: ineffective

Compound: luteinizing hormone-releasing hormone [LHRH]
- block of the binding of bSCNH2 [11]: ineffective

Compound: oxytocin [OXT]
- block of the binding of bSCNH2 [11]: ineffective

Compound: vascular endothelial growth factor A [VEGF-A]
- peptide response hierarchy in molar potency for mediating cell movement [10]: SCNH2 > VEGF-A > APL-13
